Laboratory results reported in ChEMBL document CHEMBL4339192, “De Novo Designed Amphipathic α-Helical Antimicrobial Peptides Incorporating Dab and Dap Residues on the Polar Face To Treat the Gram-Negative Pathogen, Acinetobacter baumannii” (J Med Chem, 2019).
Where a SMILES comes first, the peptide text is derived from it. [ ]: non-standard residue; d: D form. dOrn = NCCC[C@@H](N)C(=O)O

Key:
Assay type in all cases: functional
Acinetobacter baumannii [1] = test: Antibacterial activity against polymyxin B/colistin-resistant Acinetobacter baumannii M89949 measured after 24 hrs by microtiter dilution method; conditions: M89949, 24 h
How it was run: (§1)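 Broth microdilution in Mueller-Hinton (MH) medium. […] Plates were incubated 24 h at 37 °C. MIC was the lowest peptide concentration that inhibited growth, based on three sets of replicates.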

Acinetobacter baumannii [2] = test: Antibacterial activity against polymyxin B/colistin-resistant Acinetobacter baumannii M89941 measured after 24 hrs by microtiter dilution method; conditions: M89941, 24 h; how it was run: as §1
Acinetobacter baumannii [3] = test: Antibacterial activity against Acinetobacter baumannii 649 measured after 24 hrs by microtiter dilution method; conditions: Acinetobacter baumannii, 649, 24 h; how it was run: as §1
Acinetobacter baumannii [4] = test: Antibacterial activity against polymyxin B/colistin-resistant Acinetobacter baumannii M89963 measured after 24 hrs by microtiter dilution method; conditions: M89963, 24 h; how it was run: as §1
Acinetobacter baumannii [5] = test: Antibacterial activity against polymyxin B/colistin-resistant Acinetobacter baumannii M89951 measured after 24 hrs by microtiter dilution method; conditions: M89951, 24 h; how it was run: as §1
Acinetobacter baumannii [6] = test: Antibacterial activity against polymyxin B/colistin-resistant Acinetobacter baumannii M89953 measured after 24 hrs by microtiter dilution method; conditions: M89953, 24 h; how it was run: as §1
Acinetobacter baumannii [7] = test: Antibacterial activity against polymyxin B/colistin-resistant Acinetobacter baumannii M89955 measured after 24 hrs by microtiter dilution method; conditions: M89955, 24 h; how it was run: as §1
Acinetobacter baumannii [8] = test: Antibacterial activity against Acinetobacter baumannii isolate 1007660 measured after 24 hrs by microtiter dilution method; conditions: isolate 1007660, 24 h; how it was run: as §1
Acinetobacter baumannii [9] = test: Antibacterial activity against Acinetobacter baumannii isolate 963618 measured after 24 hrs by microtiter dilution method; conditions: isolate 963618, 24 h; how it was run: as §1
Acinetobacter baumannii [10] = test: Antibacterial activity against Acinetobacter baumannii 649 measured after 24 hrs in presence of 25% human serum by microtiter dilution method; conditions: Acinetobacter baumannii, 649, 24 h
How it was run: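 Blood strain 649 was tested by MH broth microdilution with and without 25% (v/v) human serum added to the medium. The test used a final inoculum of 5 × 10^5 cfu/mL and incubation at 37 °C. The ratio is the MIC in serum over the MIC in MH alone.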

Acinetobacter baumannii [11] = test: Antibacterial activity against Acinetobacter baumannii isolate 1001611 measured after 24 hrs by microtiter dilution method; conditions: isolate 1001611, 24 h; how it was run: as §1
Acinetobacter baumannii [12] = test: Antibacterial activity against polymyxin B/colistin-resistant Acinetobacter baumannii M89952 measured after 24 hrs by microtiter dilution method; conditions: M89952, 24 h; how it was run: as §1
Acinetobacter baumannii [13] = test: Antibacterial activity against Acinetobacter baumannii isolate 1021371 measured after 24 hrs by microtiter dilution method; conditions: isolate 1021371, 24 h; how it was run: as §1
Acinetobacter baumannii [14] = test: Antibacterial activity against Acinetobacter baumannii isolate 1018887 measured after 24 hrs by microtiter dilution method; conditions: isolate 1018887, 24 h; how it was run: as §1
Acinetobacter baumannii [15] = test: Antibacterial activity against Acinetobacter baumannii isolate 964304 measured after 24 hrs by microtiter dilution method; conditions: isolate 964304, 24 h; how it was run: as §1
Acinetobacter baumannii [16] = test: Antibacterial activity against Acinetobacter baumannii isolate 1010245 measured after 24 hrs by microtiter dilution method; conditions: isolate 1010245, 24 h; how it was run: as §1
Acinetobacter baumannii [17] = test: Antibacterial activity against Acinetobacter baumannii isolate 1017395 measured after 24 hrs by microtiter dilution method; conditions: isolate 1017395, 24 h; how it was run: as §1
Acinetobacter baumannii [18] = test: Antibacterial activity against Acinetobacter baumannii isolate 1035794 measured after 24 hrs by microtiter dilution method; conditions: isolate 1035794, 24 h; how it was run: as §1
Acinetobacter baumannii [19] = test: Antibacterial activity against Acinetobacter baumannii isolate 9383370 measured after 24 hrs by microtiter dilution method; conditions: isolate 9383370, 24 h; how it was run: as §1
Acinetobacter baumannii [20] = test: Antibacterial activity against Acinetobacter baumannii isolate 1010282 measured after 24 hrs by microtiter dilution method; conditions: isolate 1010282, 24 h; how it was run: as §1
Acinetobacter baumannii [21] = test: Antibacterial activity against Acinetobacter baumannii isolate 961997 measured after 24 hrs by microtiter dilution method; conditions: isolate 961997, 24 h; how it was run: as §1
Acinetobacter baumannii [22] = test: Antibacterial activity against Acinetobacter baumannii isolate 1002956 measured after 24 hrs by microtiter dilution method; conditions: isolate 1002956, 24 h; how it was run: as §1
Acinetobacter baumannii [23] = test: Antibacterial activity against Acinetobacter baumannii isolate 968886 measured after 24 hrs by microtiter dilution method; conditions: isolate 968886, 24 h; how it was run: as §1
Acinetobacter baumannii [24] = test: Antibacterial activity against Acinetobacter baumannii isolate 977751 measured after 24 hrs by microtiter dilution method; conditions: isolate 977751, 24 h; how it was run: as §1
Acinetobacter baumannii [25] = test: Antibacterial activity against Acinetobacter baumannii isolate 1035166 measured after 24 hrs by microtiter dilution method; conditions: isolate 1035166, 24 h; how it was run: as §1
Acinetobacter baumannii [26] = test: Antibacterial activity against Acinetobacter baumannii isolate 965463 measured after 24 hrs by microtiter dilution method; conditions: isolate 965463, 24 h; how it was run: as §1
Acinetobacter baumannii [27] = test: Antibacterial activity against Acinetobacter baumannii isolate 952654 measured after 24 hrs by microtiter dilution method; conditions: isolate 952654, 24 h; how it was run: as §1
Acinetobacter baumannii [28] = test: Antibacterial activity against Acinetobacter baumannii isolate 963659 measured after 24 hrs by microtiter dilution method; conditions: isolate 963659, 24 h; how it was run: as §1

Measured: MIC

CC(=O)N[C@H](CCCCN)C(=O)N[C@H](CC(C)C)C(=O)N[C@H](CCCN)C(=O)N[C@H](CO)C(=O)N[C@H](CC(C)C)C(=O)N[C@H](CC(C)C)C(=O)N[C@H](CCCN)C(=O)N[C@@H](C(=O)N[C@H](CC(C)C)C(=O)N[C@H](CO)C(=O)N[C@H](CCCN)C(=O)N[C@H](C)C(=O)N[C@H](CCCCN)C(=O)N[C@H](C)C(=O)N[C@H](C)C(=O)N[C@H](CCCCN)C(=O)N[C@H](CC(C)C)C(=O)N[C@H](CCCN)C(=O)N[C@@H](C(=O)N[C@H](CC(C)C)C(=O)N[C@H](CC(C)C)C(=O)N[C@H](CCCN)C(=O)N[C@H](C)C(=O)N[C@H](CC(C)C)C(=O)N[C@H](CO)C(=O)N[C@H](CCCN)C(N)=O)[C@H](C)O)[C@H](C)O (Ac-[dK][dL][dOrn][dS][dL][dL][dOrn][dT][dL][dS][dOrn][dA][dK][dA][dA][dK][dL][dOrn][dT][dL][dL][dOrn][dA][dL][dS][dOrn]-NH2)
0.4 µM: Acinetobacter baumannii [3] | Acinetobacter baumannii [4] | Acinetobacter baumannii [6] | Acinetobacter baumannii [7]
0.7 µM: Acinetobacter baumannii [1] | Acinetobacter baumannii [2] | Acinetobacter baumannii [5]

CC(=O)N[C@H](CCCCN)C(=O)N[C@H](CC(C)C)C(=O)N[C@H](CCCCN)C(=O)N[C@H](CO)C(=O)N[C@H](CC(C)C)C(=O)N[C@H](CC(C)C)C(=O)N[C@H](CCCCN)C(=O)N[C@@H](C(=O)N[C@H](CC(C)C)C(=O)N[C@H](CO)C(=O)N[C@H](CCCCN)C(=O)N[C@H](C)C(=O)N[C@H](CCCCN)C(=O)N[C@H](C)C(=O)N[C@H](C)C(=O)N[C@H](CCCCN)C(=O)N[C@H](CC(C)C)C(=O)N[C@H](CCCCN)C(=O)N[C@@H](C(=O)N[C@H](CC(C)C)C(=O)N[C@H](CC(C)C)C(=O)N[C@H](CCCCN)C(=O)N[C@H](C)C(=O)N[C@H](CC(C)C)C(=O)N[C@H](CO)C(=O)N[C@H](CO)C(N)=O)[C@H](C)O)[C@H](C)O (Ac-[dK][dL][dK][dS][dL][dL][dK][dT][dL][dS][dK][dA][dK][dA][dA][dK][dL][dK][dT][dL][dL][dK][dA][dL][dS][dS]-NH2)
1.4 µM: Acinetobacter baumannii [13] | Acinetobacter baumannii [14] | Acinetobacter baumannii [15] | Acinetobacter baumannii [17] | Acinetobacter baumannii [18] | Acinetobacter baumannii [20] | Acinetobacter baumannii [21] | Acinetobacter baumannii [25] | Acinetobacter baumannii [27] | Acinetobacter baumannii [28]
1.5 µM: Acinetobacter baumannii [6]
0.7 µM: all other assays above
